STEP block – STEP (human) phosphatase inhibition; recombinant STEP, OMFP fluorogenic substrate, fluorescence; 0.25% of 360,000 active; inhibition, % at 20 µM;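 active = inhibition at 20 µM, scaled per plate between control wells, above about 37%, limit read from the data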
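System: STEP phosphatase, cell-free reaction; Buffer or medium: Bis-Tris pH 6.0 buffer with DTT, detergent; Incubation: 20 min at room temperature, dark; Measured by: fluorescence, 480/540 nm.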
SUMO1 PPI mod – SUMO1-SIM interaction modulation; SUMO1 binding to a labelled peptide, TR-FRET, 1 h; inhibition, % at 20 µM; 0.33% of 360,000 active; AID 602429; in the data active = inhibition above about 37%
Target sequence (P63165 whole entry, looked up): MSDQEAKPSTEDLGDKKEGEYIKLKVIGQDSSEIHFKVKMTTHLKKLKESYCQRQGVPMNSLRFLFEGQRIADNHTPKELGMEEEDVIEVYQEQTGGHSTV
DNMT1 inh – blocks human DNA methyltransferase DNMT1. DNMT1 molecular beacon, Hinp1I cleavage, fluorescence. inhibition (reported as % activation of signal), % at 10 µM. 0.83% of 360,000 active. AID 588458; in the data active = inhibition above about 50%
Scp-1 inhibitor – Scp-1 (human) phosphatase inhibition | Recombinant Scp1, phosphopeptide, malachite green phosphate absorbance | AID 493091 | 0.88% of 340,000 active | inhibition, % at 20 µM | Q9GZU7;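 active = inhibition above about 50% at 20 µM, limit read from the data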
Target sequence (Q9GZU7 76-261 limits assumed): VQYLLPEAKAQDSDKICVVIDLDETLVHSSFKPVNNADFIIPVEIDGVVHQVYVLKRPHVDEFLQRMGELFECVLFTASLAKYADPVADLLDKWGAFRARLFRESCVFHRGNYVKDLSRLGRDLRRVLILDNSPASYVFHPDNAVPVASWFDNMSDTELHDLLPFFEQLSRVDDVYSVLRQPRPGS
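Incubation: 45 min enzyme reaction at room temperature / System: truncated SCP-1 phosphatase (76-261aa) / Reagent: Phospho 17-mer peptide substrate / Buffer or medium: Acidic Tris acetate buffer with magnesium and detergent / Signal: absorbance at 630 nm / Doses: one concentration, 20 µM, with 1.0% DMSO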
LMPTP block – LMPTP (human) inhibition; P24666; recombinant LMPTP-A, OMFP fluorogenic substrate, fluorescence intensity; inhibition, % at 20 µM; 0.22% of 360,000 active; AID 651560;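 active = compounds that cut the enzyme signal by at least half of the control window in the single-dose screen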
Target sequence (P24666 whole entry, looked up): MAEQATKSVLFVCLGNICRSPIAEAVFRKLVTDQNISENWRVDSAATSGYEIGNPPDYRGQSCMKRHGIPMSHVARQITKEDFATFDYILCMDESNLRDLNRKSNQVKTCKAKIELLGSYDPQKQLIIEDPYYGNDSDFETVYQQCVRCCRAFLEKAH
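Material: LMPTP-A; amount: 0.625 nM enzyme; doses: single 20 µM dose; times: reaction 50 min, room temperature, dark; technique: fluorescence intensity of OMFP turnover product; benchmarks: no-enzyme and uninhibited controls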
Scp1 confirm – Scp-1 (human) inhibition, single-dose confirmed | shares compounds with Scp-1 inhibitor | recombinant SCP-1 catalytic domain, phosphate release, malachite green absorbance | inhibition, % at 20 µM | 61% of 2,500 active | AID 540281
Scp-1 MG ctr – interferes with malachite green readout, flagging false Scp-1 hits; shares compounds with Scp-1 inhibitor; Colorimetric interference counterscreen, malachite green absorbance 630 nm; apparent inhibition (interference), % at 20 µM; 2,500 tested, under 10 active;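 also: compounds added after enzyme reaction finished so only phosphate colour detection is probed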
Scp1 DSF – Scp-1 (human) binding by thermal shift; shares compounds with Scp-1 inhibitor; Recombinant SCP1, Sypro Orange thermal shift Tm; thermal shift relative to vanadate control, % at 40 µM; 25% of 1,500 active; AID 540329;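 active = substances whose mean melting-temperature shift, as a percentage of the reference inhibitor's shift, reaches about 5.3%, limit read from the data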
Each line names hits and unclear results; the compound was inactive in the other large screens (follow-up assays come after a bar, where shown). In the library only some 1.7% were active in any assay of this set; here they are far more common.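 The calls were made as follows, unless noted: active = inhibition of at least 30% at 20 µM; inactive = the rest.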

Cn1c(=O)n(C)c2cc(NC(=O)COc3ccc(F)cc3)ccc21	none
O=C(NCc1ccccn1)Nc1cccc(Cl)c1Cl	none
O=C1C=C(O)c2cccc(O)c2C1=O	Scp-1 inhibitor 50.1 | Scp1 confirm 43.0 | Scp-1 MG ctr inactive | Scp1 DSF 11.6
O=C(Nc1ccnc(=O)[nH]1)c1sc2ccccc2c1Cl	Scp-1 inhibitor 98 | Scp1 confirm 67 | Scp-1 MG ctr inactive | Scp1 DSF inactive
OC(COC1CCCCC1)CN1CCCCC1 (stereo unspecified)	Scp-1 inhibitor 55 | Scp1 confirm inactive | Scp-1 MG ctr inactive
COC(=O)c1ccc(Cn2c(O)c(N=NC(N)=S)c3ccccc32)o1	Scp-1 inhibitor 60.0 | Scp1 confirm inactive | Scp-1 MG ctr inactive
COc1ccc2cc3cc(C(=O)NCc4ccco4)oc3nc2c1	Scp-1 inhibitor 60.7 | Scp1 confirm 56.0 | Scp-1 MG ctr inactive | Scp1 DSF inactive
COc1ccc(/C=N\NC(=O)c2ccccc2F)cc1COc1ccc(F)cc1F	none
O=C(OCc1cc(=O)n2cc(Br)ccc2n1)C1COc2ccccc2O1 (stereo unspecified)	none
O=c1cc(-c2ccccc2)oc2cc(O)ccc12	none
O=C(COC(=O)COc1ccc(Br)cc1)Nc1cccnc1Cl	Scp-1 inhibitor 58 | Scp1 confirm inactive | Scp-1 MG ctr inactive
CN(CC1CCCO1)S(=O)(=O)c1ccc(C(=O)Nc2ccc3c(c2)OCO3)cc1 (stereo unspecified)	none
CC(CN)(NS(=O)(=O)c1ccccc1)c1ccccc1 (stereo unspecified)	none
COc1ccc(C2c3c(oc4ccccc4c3=O)C(=O)N2CCN2CCOCC2)cc1OC (stereo unspecified)	none
CC(CCC(=O)O)C1CCC2C3CCC4C[C@H](O)CCC4(C)C3CC(=O)C12C (stereo partly specified)	none
Cc1ccc2c(c1)NC(=O)C(CC(=O)Nc1ccc(CN3CCC(C)CC3)cc1)O2 (stereo unspecified)	Scp-1 inhibitor 52 | Scp1 confirm inactive | Scp-1 MG ctr inactive
O=C(CC(=O)c1ccccn1)c1ccccc1	none
O=C1[C@@H]2[C@@H]3C[C@@H]([C@H]4ON=C(c5ccc(OCc6ccccc6)cc5)[C@@H]34)[C@@H]2C(=O)N1c1ccc2c(c1)OCO2	none
CCN(CC)CCNc1cccc2sc3ccccc3c(=O)c12	none (no result: Scp-1 inhibitor)
COCCNC(=O)C1CCCN(C(=O)c2ccnc(Cl)c2)CC1 (stereo unspecified)	none (no result: Scp-1 inhibitor)
COc1ccccc1NC(=O)CCCC(=O)OCC(F)(F)C(F)F	none
O=C(NCc1ccccn1)C1CCN(S(=O)(=O)c2cnc[nH]2)CC1	Scp-1 inhibitor 60.4 | Scp1 confirm 33.3 | Scp-1 MG ctr inactive | Scp1 DSF inactive
CCCc1cc(=O)n2[nH]c(NC(=O)c3ccco3)nc2n1	none
Cc1ccc(NC(=O)CCSCCC(=O)Nc2ccc(C)c(C)c2)cc1C	none
Cc1nnsc1-c1c(C(=O)O)c(C)nn1-c1ccc(OC(F)(F)F)cc1	Scp-1 inhibitor 91.1 | Scp1 confirm inactive | Scp-1 MG ctr inactive
CC(=O)Nc1ccc(NC(=O)c2ccco2)cc1	none
NS(=O)(=O)c1cccc(NC(=O)c2ccc3nc[nH]c3c2)c1	Scp-1 inhibitor 70 | Scp1 confirm 67 | Scp-1 MG ctr inactive | Scp1 DSF inactive
Cn1cnnc1SCC(=O)Nc1ccccc1	none
